The values that follow come from the array DNA melting data of Ke et al. (doi:10.1101/2024.01.08.574731).

A short description of series [1]: folding enthalpy; higher = less favourable; fluorescence melt of hairpins on a sequencing array, two-state fit. The note with it: sodium 0.088 M. An outline of the steps:
(§1)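 Cy3 fluorescence of library hairpins on a sequenced MiSeq flow cell, with annealed Cy3 and quencher oligos, was imaged in 50 mM Na-HEPES pH 8.0, 25 mM NaCl in 2.5 °C steps up to 60 °C. Signals were normalised to pre-quench Cy3 and to control variants. Melting temperature and folding enthalpy came from bootstrapped two-state fits, inverse-variance combined over four replicates. Fitted temperatures were raised by 9.35 °C to match UV melts.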

A short description of series [2]: melting temperature; fluorescence melt of hairpins on a sequencing array, two-state fit, raised by 9.35 °C to match UV melts. The note with it: sodium 0.088 M. The essentials: as §1

As to CCCGAGAAATCGGG (((((....))))), in series [1], the folding enthalpy is -19.6 kcal/mol. Further, the Tm in series [2] was 54.2 °C.
With GTTTAAGGAAACTTGAAC (((.(((....))).))), in series [1], the folding enthalpy is -18.5 kcal/mol. Moreover, in series [2], the Tm was found to be 35 °C.
For GCGATTAGTCGC ((((....)))), in series [1], the folding enthalpy was -26.7 kcal/mol. The Tm in series [2] was 51.4 °C.
In the case of GGGACCGAAAGGTGACCC ((((((....)))..))), the folding enthalpy in series [1] is -17.6 kcal/mol. In series [2], the Tm came out at 45.6 °C.
Taken in the same sequence, the figures for GCCGCGCGAAAGCTCCGC ((.(.((....)).).)) were -7.61 kcal/mol and 33.2 °C.
For the sequence CGCACGGAAACGTTAGCG ((((((....)))..))), the folding enthalpy in series [1] was -31.9 kcal/mol. The Tm in series [2] was found to be 44.8 °C.
As for GATCCGTCCACGGATC ((((((....)))))), in series [1], the folding enthalpy is -43 kcal/mol. Also, in series [2], the Tm came out at 64.1 °C.
On to GATCAAAGGTTGATC ((((((...)))))), for which the folding enthalpy in series [1] is -27.2 kcal/mol. Moreover, in series [2], the Tm came out at 40 °C.
For the sequence GTGGGTGGAAACATCCGC (.((.((....)).)).), in series [1], the folding enthalpy is -26.3 kcal/mol. Further, the Tm in series [2] was found to be 44.2 °C.
GATCAGCAATCTGATC ((((((....)))))): the folding enthalpy in series [1] is -32.5 kcal/mol. Moreover, the Tm in series [2] amounted to 47.2 °C.
Turning to GATTCCCGAAAGGGCATC (((.(((....))).))), in series [1], the folding enthalpy was -20.8 kcal/mol. In addition, in series [2], the Tm came out at 41.5 °C.
Consider CGATAGCGGAAACGCTCG (((..(((....)))))), for which the folding enthalpy in series [1] is -13.9 kcal/mol. For the same sequence, the Tm in series [2] was 41 °C.
On to GCTGACGCGAAAGCGAGC (((..(((....)))))), for which the folding enthalpy in series [1] is -13.9 kcal/mol. For the same sequence, in series [2], the Tm came to 47.1 °C.
GCCCACTCGAAAGAGGGC (((..(((....)))))): in series [1], the folding enthalpy is -22.5 kcal/mol. Moreover, the Tm in series [2] was found to be 50.6 °C.
In the case of GGCACCGAAAGGTAGCC ((((((....))).))), the folding enthalpy in series [1] is -36.9 kcal/mol. The Tm in series [2] came out at 61.4 °C.
GATCCGAGGTCGGATC ((((((....)))))): the folding enthalpy in series [1] was -38.8 kcal/mol. In addition, the Tm in series [2] is 58.3 °C.
GAATCGGGAAACCGGTTC (((.(((....))).))): in series [1], the folding enthalpy is -35.8 kcal/mol. The Tm in series [2] came out at 50.2 °C.
Turning to GATCGACAGGTCGATC ((((((....)))))), the folding enthalpy in series [1] was -39.1 kcal/mol. Besides, the Tm in series [2] worked out at 60.3 °C.
Taken in the same sequence, the figures for GATCACCTCGTGATC ((((((...)))))) were -38.2 kcal/mol and 59.3 °C.
For GCGTACCTACGC ((((....)))), the folding enthalpy in series [1] was -29.7 kcal/mol. The Tm in series [2] was found to be 52.8 °C.
With GCGAGCATCGC ((((...)))), the folding enthalpy in series [1] was -21.8 kcal/mol. In addition, the Tm in series [2] came out at 62.1 °C.
GTTCATCGAAAGATAAAC (((.(((....))).))): the folding enthalpy in series [1] was -18.1 kcal/mol. Besides, the Tm in series [2] came to 31.5 °C.
For GATCGCTCGCGCGATC ((((((....)))))), the folding enthalpy in series [1] is -31.7 kcal/mol. Also, in series [2], the Tm was found to be 67.4 °C.
Take GGGTGATCGAAAGATCCC (((..(((....)))))): in series [1], the folding enthalpy is -19 kcal/mol. The Tm in series [2] was 50.2 °C.
In the case of CGGATCGGAAACGAACCG (((.(((....))).))), the folding enthalpy in series [1] was -42.7 kcal/mol. Also, the Tm in series [2] turned out to be 52 °C.
As to GATCGTTTCTACGATC ((((((....)))))), in series [1], the folding enthalpy was -43 kcal/mol. Also, the Tm in series [2] stood at 55.8 °C.
Turning to GGTTATCGAAAGATTACC (((.(((....))).))), in series [1], the folding enthalpy is -31.1 kcal/mol. Also, in series [2], the Tm is 43.5 °C.
Turning to GGGTGGCGAAAGCCTCCC (((.(((....))).))), the folding enthalpy in series [1] was -28 kcal/mol. Besides, in series [2], the Tm was 66.2 °C.
Regarding GCGGAGCGAAAGCTCTGC ((.((((....)))).)), in series [1], the folding enthalpy is -35.8 kcal/mol. For the same sequence, the Tm in series [2] came out at 68 °C.
For GCCGCGCGAAAGCAGGGC (((..((....))..))), the folding enthalpy in series [1] was -23.1 kcal/mol. Further, the Tm in series [2] was 61.5 °C.
Consider GATCTCCGTGGAGATC ((((((....)))))), for which, in series [1], the folding enthalpy is -47.9 kcal/mol. In series [2], the Tm was determined as 59.2 °C.
With CGCCGACGGAAACGTGCG (((..(((....)))))), the folding enthalpy in series [1] was -27.6 kcal/mol. Further, the Tm in series [2] came out at 45.5 °C.
On to GATCGCCTTCGCGATC ((((((....)))))), for which the folding enthalpy in series [1] was -41 kcal/mol. Also, in series [2], the Tm turned out to be 68.4 °C.
In the same order, the values of GATCGGCAGTCCGATC ((((((....)))))) are -37.7 kcal/mol and 56.7 °C.
With GCTTCGCGAAAGCGTCGC ((..(((....)))..)), the folding enthalpy in series [1] is -15.6 kcal/mol. The Tm in series [2] was 41.4 °C.
In the case of GATGCACGAAAGTGAATC (((.(((....))).))), in series [1], the folding enthalpy was -23.4 kcal/mol. Besides, in series [2], the Tm amounted to 50.8 °C.
In the same order, the values of GAGTGAGGAAACTCACCC (.(((((....))))).) are -13.9 kcal/mol and 39.4 °C.
Take GTGATGGGAAACCATTGC (..((((....))))..): the folding enthalpy in series [1] was -23.6 kcal/mol. The Tm in series [2] was determined as 33.7 °C.
